# Assay outcomes as filed in PubChem.
# Hits are enriched below; roughly 5.1% of the tested compounds scored in any of these assays.
# STAT1 activator = STAT1 signaling activation. NIH 3T3 STAT1-luciferase reporter, IFN-gamma, luminescence; 100% = IFN-gamma alone, no compound. activation (% of control), % at 5.5 µM. 200,000 compounds, 2.6% hits;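 active means activation above the screen-wide mean activation plus 3 SD, cut at about 130% in these data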;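 further: raw ratio to IFN-gamma control signal so 100% means no change and 0% no light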
# STAT3 blocker = STAT3 signaling inhibition. U3A cells, IL-6 STAT3-luciferase reporter, luminescence; host cell line lacks STAT1. inhibition, % at 5.5 µM. 190,000 compounds, 0.89% hits. AID 862;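 active means inhibition above the mean inhibition across all screened compounds plus 3 SD, cut at about 44% in these data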;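 further: 0% = DMSO only wells and 100% = 100 µM nifuroxazide control wells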
# STAT1 blocker = STAT1 signaling inhibition. NIH 3T3 STAT1-luciferase reporter, IFN-gamma, luminescence. inhibition, % at 5.5 µM. 200,000 compounds, 0.35% hits. AID 920;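 active means inhibition above a set limit, the mean inhibition across all tested compounds plus 3 SD, cut at about 34% in these data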;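 further: 0% = IFN-gamma with DMSO and 100% = IFN-gamma with 300 µM nifuroxazide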
# NF-kB expr up = compounds increasing NF-kB expression in human neuronal cells; NF-kB reporter expression; hits give high values; fold change at 12.5 µM; 190,000 compounds, 1.6% hits; AID 1239; in the data active means fold change above about 3.3
# STAT3 activator = STAT3 signaling activation; U3A cells, IL-6 STAT3-luciferase reporter, luminescence; 100% = signal with IL-6 EC80 alone; activation (% of control), % at 5.6 µM; 190,000 compounds, 0.91% hits; AID 871;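 active means activation above the screen-wide mean of compound activation plus 3 SD, cut at about 130% in these data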;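 further: 0% = background luminescence of wells with medium and substrate only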
#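 System – human U3A cells carrying STAT3-luciferase construct · Probe or stimulus – Interleukin-6, 33 ng/mL · Schedule – compound 1 h, then IL-6 6 h at 37 °C · Signal – luminescence from STAT3-driven luciferase reporter · Evaluation – percent of IL-6-only median luminescence · Benchmarks – IL-6-only high control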
# APP 5'UTR act = activates APP 5'UTR luciferase reporter. SH-SY5Y APP 5'UTR luciferase reporter, luminescence; zero percent = DMSO vehicle wells. activation, % at 2 µM. 190,000 compounds, 1% hits. AID 1276;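 active means activation above a set limit, based on mean plus 3 SD of controls, cut at about 140% in these data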
# Numbers without * were called inactive; . = no result given.
SMILES,STAT1 activator,STAT3 blocker,STAT1 blocker,NF-kB expr up,STAT3 activator,APP 5'UTR act
Nc1cc(-c2nn[nH]n2)ccc1F,96,10,5,1,95,7
N=c1c2c(n(Cc3ccc([N+](=O)[O-])cc3)c3c1CCC3)CCCC2,96,13,4,0.74,96,7
Cc1cccc(NC(=O)Cn2nnc3ccccc32)c1,130*,-7,-36,2.6,112,45
O=c1cc(-c2ccccc2[N+](=O)[O-])oc2ccccc12,110,-12,-11,1,116,24
CCOc1cc(/C=N/NC(=O)CNc2cccc(C)c2)ccc1OC(=O)c1ccccc1,111,-12,-12,0.87,115,8
NS(=O)(=O)c1ccc(O)c(N2C(=O)c3cccc4c(C(=O)O)ccc(c34)C2=O)c1,110,19,-12,1.5,92,18
O=C(NC(=S)Nc1ccc(N2CCCCC2)cc1)c1cccs1,148*,17,-56,1.5,93,136*
O=C(/C=C/Nc1cccc([N+](=O)[O-])c1)c1cccs1,139*,-54,-43,7.5*,146*,184*
COP(=O)(CC(=O)c1ccccc1)CC(=O)c1ccccc1,106,-4,-9,1.1,108,10
COc1ccc(Cl)cc1NC(=S)NCc1ccc(S(N)(=O)=O)cc1,97,-5,3,1.1,105,-21
COC(=O)c1sccc1N/N=C/c1ccc(OC)c(OC)c1OC,129*,4,-28,3,95,66
Cc1nc(-c2ccc(Br)cc2)ccc1C(=O)O,99,18,2,0.91,87,-6
C#CCSc1nnc(-c2ccc(OC)cc2)o1,134*,14,-38,3,89,35
COC(=O)c1sc(NC(=O)/C=C/c2ccc(C)cc2)nc1C,104,13,-4,1.2,92,30
Cn1cccc1CNC(=O)Nc1ccc(Cl)c(Cl)c1,135*,-10,-38,1.1,114,.
CCCCN1C=CC(=C2N=c3cccc([N+](=O)[O-])c3=N2)C=C1,111,-5,-13,1,104,28
O=C(N/N=C1\CCc2ccccc21)c1ccccc1O,104,24,-4,3.8*,76,128
CNC(=S)N/N=C/c1cccc(OCc2ccccc2F)c1,132*,2,-36,1.6,96,34
c1ccc(SCc2nc3ccccc3[nH]2)cc1,112,6,-13,2.3,99,69
Cc1ccc(-c2nnc(CSc3nnc(C)s3)o2)cc1,109,-9,-10,1.6,108,12
S=C(NCCc1ccccc1)Nc1ccccn1,133*,-7,-37,1.6,110,26
Cc1ccc(C)c2c(N)c3c(nc12)CCCCC3 (tested in a mixture with another compound),105,6,-6,1.2,101,7
CC1CCc2nc3sc4c(c3c(N)c2C1)CCCC4 (configuration not stated),122,15,-24,1.6,94,31
CCS(=O)(=O)N1Cc2ccccc2CC1C(=O)Nc1nnc(SCc2ccc(F)cc2)s1 (configuration not stated),84,2,18,0.98,97,-8
Clc1ccc2nc(N3CCCCC3)[nH]c2c1,136*,-4,-39,5.3*,104,119
COc1ccc(N=Cc2oc3ccc4ccccc4c3c2O)cc1,128,-29,-29,2.3,134*,57
CCCCCCCOc1ccc(OC(=O)c2cccnc2)cc1,103,19,-2,11*,85,3
O=C(CNC(=O)c1ccccc1C(=O)O)c1ccccc1,130*,16,-33,1.7,89,69
